Bioassay records: PubChem BioAssay, several laboratories
Compounds with a hit are over-represented: about 1.8% of the library has one in this group of screens.
eIF4H inh: human eIF4H binding inhibitors, primary screen, translation initiation inhibitor project, biochemical, uHTS, fluorescence polarization. Eukaryotic translation initiation factor 4H (Homo sapiens), Q15056. eIF4H fluorescence polarization binding assay. inhibition, % at 35 µM. 0.94% of 290,000 active;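 also: calls also rest on retests at 20 µM and on dose response follow-up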
PABP polyA inh: PABP poly(A) RNA binding inhibitors, primary screen, biochemical, fluorescence polarization, uHTS; calls only at 35 µM; AID 2014, 2009; 1% of 290,000 active; Polyadenylate-binding protein 1 (Homo sapiens), P11940;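 also: calls also rest on retests at 20 µM and on dose response follow-up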
eIF4E 4G PPI: eIF4E–eIF4G protein interaction inhibitors, primary screen, biochemical, uHTS, TR-FRET, eIF4GI fragment | TR-FRET eIF4E-eIF4GI(517-606) binding, 2 h | Eukaryotic translation initiation factor 4E (Mus musculus) + Eukaryotic translation … | inhibition, % at 21.7 µM | AID 782, 2007 | 0.37% of 220,000 active;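 active = inhibition above about 30%, limit read from the data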;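 also: 0% = full FRET control wells and 100% = background wells lacking eIF4GI fragment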
core dimer inh: inhibitors of HCV core protein dimerization, primary screen, biochemical, TR-FRET, high-throughput; inhibition, % at 5 µM; AID 1899, 2009; TR-FRET GST/Flag-core106 dimerization, 1536-well; 0.33% of 300,000 active;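 active = inhibition above the mean of all tested compounds plus 3 SD, set per screening campaign, cut at about 45% in these data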
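Assay system: Tagged HCV core106 pair (GST and Flag) | Buffer or medium: KF-containing HEPES buffer, pH 7.45, DTT, CHAPS, BSA | Also added: Eu donor and XL665 acceptor anti-tag antibodies | Dosing: One concentration, 5 µM, in 0.5% DMSO | Timing: 4 h at 22.5 °C | Technique: TR-FRET 671 and 617 nm emission | Repeats: Singlicate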
MLLE-PAM2 inh: inhibitors of PABP1 MLLE–PAM2 peptide binding, primary screen, biochemical, fluorescence polarization, FITC-PAM2, GST-MLLE | inhibition, % at 20 µM | 0.36% of 360,000 active | AID 588489, 2011; in the data active = inhibition above about 35%, passing the limit was not always enough;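 also: plate controls were DMSO wells with GST-MLLE for no effect and wells lacking GST-MLLE protein for full effect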
UBC9 SUMO inh: inhibitors of in vitro SUMOylation cascade, primary screen, biochemical, HTRF, uHTS; 0.36% of 290,000 active; inhibition, % at 35 µM; SUMO-conjugating enzyme UBC9 (Homo sapiens), P63279; AID 2006, 2009; HTRF SUMOylation assay, SAE1/SAE2 + UBC9; in the data active = inhibition above about 50%, passing the limit was not always enough; inconclusive = no clear call, values can overlap the other calls
Numbers without * were called inactive. Unless noted, no rule for the calls is given here.

Results for Nc1c(S(=O)(=O)O)cc(NC(=O)c2ccccc2)c2c1C(=O)c1ccccc1C2=O ?
eIF4H inh: inconclusive; PABP polyA inh: active; core dimer inh: -13.5; MLLE-PAM2 inh: 17.2; UBC9 SUMO inh: 33.2

What do the screens show for `Cc1cc(-n2c(=O)c(C#N)cc3c(=O)n4ccccc4nc32)no1`?
eIF4H inh: 103.6*; PABP polyA inh: active; eIF4E 4G PPI: -19.1; core dimer inh: 20.3; MLLE-PAM2 inh: 11.6; UBC9 SUMO inh: 24.2

Results for O=C(Nc1cccc2ccccc12)c1ccc(Br)o1 ?
eIF4H inh: -2.8; PABP polyA inh: inactive; eIF4E 4G PPI: 47.0*; MLLE-PAM2 inh: 13.2; UBC9 SUMO inh: -11.9

How did Cn1cc(/C=C(\NC(=O)c2ccccc2Cl)C(=O)NCCCn2ccnc2)c2ccccc21 do in these assays?
eIF4H inh: -7.2; PABP polyA inh: inactive; core dimer inh: -16.9; MLLE-PAM2 inh: -9.2; UBC9 SUMO inh: -12.3

What do the screens show for `O=C(NC1CCCCC1)N1CCN(c2ccccc2Cl)CC1`?
eIF4H inh: -1.4; PABP polyA inh: inactive; core dimer inh: 10.3; MLLE-PAM2 inh: -1.5; UBC9 SUMO inh: 3.7

Results for O=C1CC(=O)N(Cc2cccs2)C(=O)N1 ?
eIF4H inh: inconclusive; PABP polyA inh: inconclusive; eIF4E 4G PPI: 2.2; core dimer inh: -7.0; MLLE-PAM2 inh: -57.1; UBC9 SUMO inh: 23.4

Results for C=CCNC(=O)c1ccc(CN2CCC(Cc3ccccc3)CC2)cc1 ?
eIF4H inh: 94.8*; PABP polyA inh: active; core dimer inh: 4.8; MLLE-PAM2 inh: 1.7; UBC9 SUMO inh: 14.5

How did COc1ccc(C(=O)NC(C)c2nnc(SCc3ccc(Cl)c(Cl)c3)n2C)cc1 (stereo not drawn) do in these assays?
eIF4H inh: 12.3; PABP polyA inh: inactive; eIF4E 4G PPI: 0.1; core dimer inh: -0.6; MLLE-PAM2 inh: -99.6; UBC9 SUMO inh: -2.7

How did COc1ccc(-n2c(N)c(C(=O)NCC3CCCO3)c3nc4ccccc4nc32)c(OC)c1 (stereo not drawn) do in these assays?
eIF4H inh: 11.5; PABP polyA inh: inactive; eIF4E 4G PPI: -4.3; core dimer inh: 1.6; MLLE-PAM2 inh: 6.4; UBC9 SUMO inh: 82.5

Results for N#Cc1c(-c2ccccc2)cc(-c2ccco2)c(C#N)c1N ?
eIF4H inh: inconclusive; PABP polyA inh: inconclusive; eIF4E 4G PPI: -2.4; UBC9 SUMO inh: 52.9*

How did Cc1ccc(Nc2nc(Oc3ccc(=O)[nH]n3)nc(N(C)C)n2)cc1 do in these assays?
eIF4H inh: -4.2; PABP polyA inh: inactive; eIF4E 4G PPI: 73.8*; core dimer inh: 7.3; MLLE-PAM2 inh: 4.1; UBC9 SUMO inh: 2.0

Results for COc1ccc(C2=CC(=O)C[C@H](c3ccc(OC)cc3)C2)cc1 ?
MLLE-PAM2 inh: 4.5

What do the screens show for `COc1ccc(S(=O)(=O)Cc2ccc(C(=O)N3CCc4ccccc4C3)o2)cc1`?
eIF4H inh: 1.8; PABP polyA inh: inactive; eIF4E 4G PPI: -0.6; core dimer inh: -1.2; MLLE-PAM2 inh: -7.0; UBC9 SUMO inh: -3.9

Results for C/C(=N\N=C1\NC(=O)C(CC(=O)Nc2ccc(Cl)cc2)S1)c1ccco1 (stereo not drawn) ?
eIF4H inh: 49.6; PABP polyA inh: active; eIF4E 4G PPI: 5.5; core dimer inh: -2.2; MLLE-PAM2 inh: 9.7; UBC9 SUMO inh: 13.4

What do the screens show for `CCC(CC)c1nnc(NC(=O)CS(=O)(=O)Cc2ccccc2)s1`?
eIF4E 4G PPI: -1.9; core dimer inh: -2.4; MLLE-PAM2 inh: 19.2

What do the screens show for `O=C(N/N=C/c1ccc2ccccc2c1)c1ccc(COc2ccc3c(c2)CCC3)o1`?
eIF4H inh: -18.0; PABP polyA inh: inactive; eIF4E 4G PPI: -9.5; core dimer inh: 50.0*; MLLE-PAM2 inh: 0.6; UBC9 SUMO inh: 21.0

Results for CC1(C)Cc2c(C#N)c(N3CCN(C(=O)c4ccccc4)CC3)nc(-c3ccco3)c2CS1 ?
eIF4H inh: 61.6; PABP polyA inh: inactive; eIF4E 4G PPI: 4.6; core dimer inh: 87.1*; MLLE-PAM2 inh: -1.9; UBC9 SUMO inh: 11.8

How did CCC12CCC3c4ccc(O)cc4CCC3C1CC(O)C2O (stereo not drawn) do in these assays?
MLLE-PAM2 inh: -4.4

What do the screens show for `CN(C)c1nc(Nc2ccccc2)nc(Oc2ccc(=O)[nH]n2)n1`?
eIF4H inh: -2.4; PABP polyA inh: inactive; eIF4E 4G PPI: 2.5; core dimer inh: 3.9; MLLE-PAM2 inh: -7.2; UBC9 SUMO inh: 21.9

What do the screens show for `Cc1cc[n+](-c2[nH]c(=O)sc2/C=N/N=C(\[O-])c2ccncc2)cc1`?
eIF4H inh: 99.8*; PABP polyA inh: active; core dimer inh: -0.2; MLLE-PAM2 inh: 40.6*; UBC9 SUMO inh: 59.6

What do the screens show for `O=C1NC(C(=O)O)=CC(c2ccc([N+](=O)[O-])cc2)N1` (stereo not drawn)?
eIF4H inh: -2.6; PABP polyA inh: inactive; eIF4E 4G PPI: 3.9; core dimer inh: 5.2; MLLE-PAM2 inh: 16.3; UBC9 SUMO inh: 6.9

Results for COCCn1c(C)cc(C(=O)COC(=O)c2ccc(NC(=O)CC#N)cc2)c1C ?
eIF4H inh: inconclusive; PABP polyA inh: inconclusive; eIF4E 4G PPI: 1.1; core dimer inh: 68.2*; MLLE-PAM2 inh: -48.0; UBC9 SUMO inh: 6.4

How did CC(C)C[C@H]1CN=C(Nc2ccccc2)N1CC1CCCCCC1 do in these assays?
core dimer inh: -21.6; MLLE-PAM2 inh: 0.7

How did COc1ccc(CCNC(=O)CCNC(=O)c2ccc(Br)cc2)cc1OC do in these assays?
eIF4H inh: -0.4; PABP polyA inh: inactive; eIF4E 4G PPI: 36.7*; core dimer inh: -1.4; MLLE-PAM2 inh: 14.7; UBC9 SUMO inh: 29.4

Results for O=C(CSc1nnc(COc2ccccc2)o1)Nc1ccc(F)cc1 ?
eIF4H inh: -5.2; PABP polyA inh: inactive; core dimer inh: 3.1; MLLE-PAM2 inh: -9.0; UBC9 SUMO inh: -6.5

What do the screens show for `CCc1cccc(NC(=O)CSc2nnc(Cc3ccc(OC)cc3)c(=O)[nH]2)c1`?
core dimer inh: -0.4; MLLE-PAM2 inh: 3.1

Results for N#Cc1ccsc1NC(=O)COC(=O)c1ccc2ccccc2c1 ?
eIF4H inh: 55.7; PABP polyA inh: active; eIF4E 4G PPI: -2.2; core dimer inh: 27.5; MLLE-PAM2 inh: -34.3; UBC9 SUMO inh: -10.6

How did Cc1cc(C)c2c(CN3CCCC3)cc(=O)oc2c1 do in these assays?
MLLE-PAM2 inh: -1.8
